TCR CD3 inh: inhibitors of human TCR-CD3 interaction, primary screen, biochemical, fluorescence, TAMRA-labeled TCR probe | inhibition, % at 9.4 µM | hit rate 0.37% among 360,000 | AID 651800, 2012; in the data active = inhibition above about 19%;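 also: recombinant mutant TCR 2C K166C tagged with TAMRA read by polarization; 0% = receptor in buffer alone and 100% = receptor with positive control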
mABHD4 FP: ABHD4 inhibitors, primary screen, biochemical, fluorescence polarization, mouse | inhibition, % at 8.92 µM | hit rate 0.54% among 370,000 | purified mABHD4, FP-Rh probe fluorescence polarization;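 active = inhibition exceeding the mean over every tested compound plus 3 SD, cut at about 30% in these data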;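 also: 0% = plate median of compound wells and 100% = S159A mutant with DMSO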
Target sequence (Q8VD66 whole entry, looked up): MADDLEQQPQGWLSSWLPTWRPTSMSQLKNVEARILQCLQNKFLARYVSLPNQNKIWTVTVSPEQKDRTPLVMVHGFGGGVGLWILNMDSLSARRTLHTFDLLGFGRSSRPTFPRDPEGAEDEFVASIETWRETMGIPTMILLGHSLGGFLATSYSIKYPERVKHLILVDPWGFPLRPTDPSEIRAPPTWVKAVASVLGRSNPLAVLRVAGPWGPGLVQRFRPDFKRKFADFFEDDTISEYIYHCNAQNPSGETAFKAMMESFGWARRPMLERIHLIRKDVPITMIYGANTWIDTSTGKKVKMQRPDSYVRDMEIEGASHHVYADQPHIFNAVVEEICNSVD
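Assay system: mABHD4 protein; medium: HEPES pH 7.0, NaCl, Pluronic buffer; dosing: 8.92 µM, single dose; schedule: 45 min + 60 min at 25 °C; signal: FP readout, ex 525 nm / em 598 nm; read-out: normalized percent inhibition of probe labeling; repeats: single replicate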
PRMT1 FP inh: PRMT1 methyltransferase inhibitors, primary screen, biochemical, fluorescence polarization; Protein arginine N-methyltransferase 1 (Homo sapiens), Q99873; recombinant PRMT1, activity-based probe fluorescence polarization; inhibition, % at 2.79 µM; hit rate 1.3% among 370,000;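 active = inhibition above about 21% made by adding two undisclosed values, limit read from the data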
SIAE primary: human SIAE inhibitors, primary screen, biochemical, fluorescence polarization, FP-Rh probe, 1536-well HTS | Sialate O-acetylesterase (Homo sapiens), Q9HAT2 | SIAE FP-Rh probe binding | inhibition, % at 9.66 µM | hit rate 0.69% among 370,000;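 active = inhibition above a cutoff: mean of compounds within the control limits plus 3 SD of those, cut at about 17% in these data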;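 also: 0% = plate median of compound wells and 100% = probe without SIAE protein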
HTRA1 inhibitor: HTRA1 serine protease inhibitors, primary screen, biochemical, fluorescence polarization, HTS. Q92743. recombinant HTRA1, FP-rhodamine activity-based probe. inhibition, % at 5.96 µM. hit rate 0.5% among 340,000; in the data active = inhibition above about 36%;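 also: 0% = enzyme with DMSO and 100% = wells lacking enzyme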
SIAE confirm: human SIAE inhibitors, retest, confirmation, biochemical, fluorescence polarization, FP-Rh probe, triplicate | shares compounds with SIAE primary | SIAE FP-Rh activity-based probe | inhibition, % at 9.66 µM | hit rate 13% among 2,300 | AID 1117263, 2014;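 active = mean inhibition of the replicates above the hit cutoff set in the primary screen, cut at about 17% in these data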;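 also: 0% = SIAE with DMSO and probe and 100% = probe without SIAE; inhibitors lower polarization as more probe stays unbound to SIAE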
* hit, by the source's call; / = no result shown; ! = not confirmed by another sample. Shown are actives, neighbours in structure and some others; about 2.6% of the full set was active somewhere.

SMILES	TCR CD3 inh	mABHD4 FP	PRMT1 FP inh	SIAE primary	HTRA1 inhibitor	SIAE confirm
CCN(CC)CCNc1nc2c(c(=O)[nH]c(=O)n2C)n1CCCc1ccccc1	-3	2	-6	19*	8	3
CCNC(=S)N1CCc2cc(OC)c(OC)cc2C1COc1ccccc1OC (stereo not given)	-11	2	1	18*	-8	2
COc1ccc2c(Cl)c(C(=O)N/N=C/c3c(C)[nH]c4ccccc34)sc2c1	-8	7	-1	23*	0	10
CC(=O)c1c(C)[nH]c(C(=O)Nc2ccc(N3CCCCCC3)cc2)c1C	2	29	3	26*	15	10
CCCc1nc2ccccc2c(C(=O)OCC(=O)NC2CC2)c1CC	1	-3	-5	25*	-5	4
COP(=O)(O)C(C)NC(=O)OCc1ccccc1 (stereo not given)	/	3	-4	-4	/	/
COC(=O)C1CN(CC(C)C)CCS(=O)(=O)N1Cc1cccc(Cl)c1 (stereo not given)	/	1	-5	0	/	/
CC(Sc1nc(N)cc(=O)[nH]1)C(=O)Nc1cccc(Cl)c1 (stereo not given)	3	-4	2	-10	-9	/
C/C(=N\Nc1cc(-c2ccccc2)nc(-c2ccccc2)n1)c1ccc(O)c(C)c1	-5	-39	2	19*	-3	-12
Cc1ccc(S(=O)(=O)N2CCCC2CNC(=O)c2ccccc2)cc1 (stereo not given)	7	6	0	22*	-4	3
CC1CC(C)CN(S(=O)(=O)c2ccc3c(c2)oc(=O)n3CC(=O)NCCCOC(C)C)C1 (stereo not given)	8	1	-2	18*	0	-3
Nn1c(SCC(=O)N2CCCC2)nnc1-c1cccs1	1	6	-1	17*	1	-1
COCC(=O)c1[nH]c2ccccc2c1C	4	6	2	-2	0	/
Cc1ccc(C2CCC3(CCC(=O)N3CCOC(=O)Nc3ccc(F)cc3)CC2)cc1 (stereo not given)	/	-16	4	18*!	/	-12
Cc1ccc(-c2nnc(Nc3ccc(C(=O)N(C)C)cc3)c3ccccc23)cc1S(=O)(=O)NCC1CCCO1 (stereo not given)	0	-6	1	21*	-10	-5
N#CCC[C@@H]1CC[C@]2(CCCN(C(=O)c3ccc4ccccc4n3)C2)O1	/	2	-3	0	/	/
Cc1[nH]c2ccccc2c1N=Nc1ccc(F)cc1	2	-2	11	8	13	/
O=C(C1CCCN(S(=O)(=O)c2ccccc2F)C1)N1CCN(Cc2ccccc2)CC1 (stereo not given)	/	-3	-1	-1	/	/
Cn1c(=O)c(=O)n(C)c2cc(N3CCOCC3)c(NS(=O)(=O)c3ccc(F)c(Cl)c3)cc21	5	8	2	5	9	/
Cc1[nH]n(-c2ccccc2)c(=O)c1C=Nc1ccc(S(=O)(=O)N=C(N)N)cc1	-3	9	3	-3	-1	/
COC(=O)[C@]12C[C@H](CC(=O)NCC3CCCCC3)C(=O)N(Cc3ccccc3)C1=C[C@H](COCc1ccccc1)O[C@@H]2C	/	-1	-4	1	/	/
CCCn1cnnc1CNC(=O)[C@@H](Cc1ccccc1)NC(=O)[C@H]1O[C@@H](n2ccc(=O)[nH]c2=O)[C@H](O)[C@@H]1O	5	6	-2	30*	/	35*
CN(c1ccccc1)S(=O)(=O)c1ccc(NC(=O)c2ccccc2)cc1	-6	-18	0	-13	-46	/
CCOC(=O)C1=C(c2ccccc2)NC(N)=NC1c1ccc(OCc2ccc(Cl)cc2)c(OC)c1 (stereo not given)	1	9	-7	18*	-13	17*
O=C(CCN1C(=O)c2ccccc2C1=O)Nc1cccc(O)c1	5	-1	-6	20*	10	-1
SMILES	TCR CD3 inh	mABHD4 FP	PRMT1 FP inh	SIAE primary	HTRA1 inhibitor	SIAE confirm
CCS(=O)(=O)NCc1ccc2c(c1)cc(C)n2C	13	-2	0	-5	22	/
N#CCc1cnc2ccccc2n1	2	8	17	18*	28	-2
O=C(NNc1c2ccccc2nc2ccccc12)c1ccccc1Cl	8	8	-7	8	1	/
Nn1c(SCC(=O)Nc2nccs2)nnc1-c1cc(-c2ccc(Cl)cc2)n[nH]1	/	-4	-5	4	/	/
CC(=O)c1ccc(N2Cc3ccccc3/C2=N\C(=O)Nc2ccccc2)cc1	5	6	1	26*	-4	2
COc1ccccc1C(=O)N1CCN(C(=O)[C@@H](Cc2ccccc2)NC(=O)[C@H]2O[C@@H](n3ccc(N)nc3=O)[C@H](O)[C@@H]2O)CC1	3	-5	-2	-1	/	/
COC(=O)C1=C(C)N(Cc2cccc(C(F)(F)F)c2)C(=NCc2ccccc2C(F)(F)F)NC1c1cccc(F)c1 (stereo not given)	5	22	-3	-5	/	/
CC(C)(C)C(=O)Nc1sc(-c2ccccc2)cc1C(=O)O	7	6	1	-1	-4	/
COc1ccc(C(CC(=O)O)NC(=O)COc2ccc(C)cc2)cc1OC (stereo not given)	-7	-4	3	19*	2	-9
CCCc1nc2ccc(Cl)cn2c1Cc1ccc(C)cc1	5	6	-1	18*	/	4
O=C(NCc1cccc(F)c1)c1cccc2c1C(=O)c1ccc(N3CCCC3)cc1S2(=O)=O	/	/	/	/	-36	/
CC(=O)Nc1ccc(-c2cc(N)n(-c3ccccc3)n2)cc1	3	-10	-2	-11	-1	/
COCC(=O)Nc1ccc(N2CCOCC2)c(S(=O)(=O)Nc2ccccc2OC)c1	1	-5	18	0	0	/
O=C(N/N=C/c1ccoc1)c1ccccc1	1	-5	-4	3	-3	/
CN(C)c1cccc2c(S(=O)(=O)NC(=O)[C@H]3O[C@@H](n4ccc(=O)[nH]c4=O)[C@H](O)[C@@H]3O)cccc12	9	-5	0	36*	/	46*
CCCCCCCCN1C(=O)[C@@H](CC(=O)N2CCOCC2)C[C@@]2(C(=O)OC)C1=C[C@H](C1CCCC1)O[C@@H]2C	4	0	-1	7	/	/
COc1cccc(/C=N/Nc2nc(Nc3ccc([N+](=O)[O-])cc3)nc(N3CCCC3)n2)c1O	-2	8	4	19*	/	-8
Cc1cc(C)c(NS(=O)(=O)c2c(C(=O)N3CCOCC3)c(C)n(C)c2C)c(C)c1	4	-1	3	18*	0	-2
Nc1ccc(C(=O)N/N=C/c2cn(Cc3ccccc3F)c3ccccc23)cc1	2	13	2	20*	-2	10

Assay outcomes as filed in PubChem.
